One experiment deals with U-266. The experiment in a line: Antitumor activity against human U266 cells after 24 to 72 hrs by MTT assay. The format is functional, cell-based. In short, it runs like this:
(§1)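 Myeloma lines grown in RPMI 1640 with 10% heat-inactivated FBS and 2 mM glutamine. 20,000 cells/well were exposed to a dilution range of compound in RPMI1640/10% FBS (final DMSO ≤0.1%), with vehicle-only controls, at 37 °C for 24–72 h (typically 72 h). MTT was added for 2 h at 37 °C, then lysis buffer (20% SDS, 50% DMF, pH 4.7) for 6 h.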

The nature of experiment [1]: Antitumor activity against human MM1 cells after 24 to 72 hrs by MTT assay. The class given is functional, cell-based. Put shortly: as §1
Experiment [2] is described as follows: Antitumor activity against human OCI-My4 cells after 24 to 72 hrs by MTT assay. The format is functional, cell-based. Put shortly: as §1
A short description of experiment [3]: Antitumor activity against human U373MG cells after 24 to 72 hrs by MTT assay. The format is functional, cell-based, U-373MG ATCC. As to conditions: U373 MG. In short, it runs like this:
(§2)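 Tumor cells were plated at 20,000/well and given serially diluted compound in RPMI1640 with 10% FBS (final DMSO ≤0.1%) or vehicle alone, then incubated 24–72 h at 37 °C.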
A general note: Tetrazolium assays rely on reduction of a dye to a coloured formazan, in cell work by metabolically active cells.

Experiment [4] is described as follows: Antitumor activity against human U87MG cells after 24 to 72 hrs by MTT assay. The format is functional, cell-based, U-87MG ATCC. As to conditions: U-87 MG. In short, it runs like this: as §2
The test system of a further experiment is U-87 MG. Put plainly: Ratio of AG490 IC50 to compound IC50 for human U87MG cells. The class given is functional, U-87MG ATCC.
The next experiment relates to U373 MG. The experiment in a line: Ratio of AG490 IC50 to compound IC50 for human U373MG cells. The format is functional, U-373MG ATCC.

This is an account of results in ChEMBL document CHEMBL1921756, “Tyrphostin-like compounds with ubiquitin modulatory activity as possible therapeutic agents for multiple myeloma” (Bioorg Med Chem, 2011).

Take `N#C/C(=C\c1cccc(Br)n1)C(=O)NC(c1ccccc1)C1CC1` (racemic): the IC50 came to 1300 nM with U-266, 1100 nM in experiment [1] and 1600 nM in experiment [2].

With `C[C@H](NC(=O)/C(C#N)=C/c1ccc([N+](=O)[O-])c([N+](=O)[O-])c1)c1ccccc1`, the IC50 in experiment [1] was > 10000 nM.

Turning to `N#C/C(=C\c1ccc(-c2cccc([N+](=O)[O-])c2)o1)C(=O)NC(c1ccccc1)C1CC1` (stereo not given), the IC50 in experiment [1] was > 10000 nM.

For `C[C@H](NC(=O)/C(C#N)=C/c1ccc2c(c1)OC(F)(F)O2)c1ccccc1`, the IC50 in experiment [1] is > 10000 nM.

As to `COc1cccc(CNC(=O)/C(C#N)=C/c2ccc(-c3cccc([N+](=O)[O-])c3)o2)c1`, in experiment [1], the IC50 is > 10000 nM.

In the case of `C[C@H](NC(=O)/C(C#N)=C/c1cccc(Br)n1)c1ccccc1F`, the results for the IC50 (in the experiment with U-266; in experiment [1]; in experiment [2]) were 2000 nM, 1800 nM and 2400 nM, respectively.

For `CCC[C@H](NC(=O)/C(C#N)=C/c1c(Cl)cccc1[N+](=O)[O-])c1ccccc1`, in experiment [1], the 50% inhibitory concentration (IC50) is > 10000 nM.

With `C[C@H](NC(=O)/C(C#N)=C/c1cccc(Br)n1)c1cccc(C(F)(F)F)c1`, the values for the IC50 (in the experiment with U-266; in experiment [1]; in experiment [2]) were 1600 nM, 1300 nM and 1800 nM, respectively.

`CC(=O)OC[C@H](NC(=O)/C(C#N)=C/c1cccc(Br)n1)c1ccccc1`: the IC50 was found to be 2800 nM in the experiment with U-266, 2600 nM in experiment [1] and 2900 nM in experiment [2].

`N#C/C(=C\c1ccc(Cl)c([N+](=O)[O-])c1)C(=O)N[C@@H](CO)c1ccccc1`: the IC50 in experiment [1] was > 10000 nM.

As to `COc1cccc([C@H](C)NC(=O)/C(C#N)=C/c2cccc(Br)n2)c1`, the IC50 in the experiment with U-266 was 2800 nM; in experiment [1] it was 2400 nM; in experiment [2] it was 3100 nM.

Consider `N#C/C(=C\c1cccc(Br)n1)C(=O)N[C@@H](Cc1ccccc1)c1ccccc1`, for which the IC50 with U-266 is 2700 nM; in experiment [1] it was 2500 nM; in experiment [2], 2900 nM.

Consider `N#C/C(=C\c1cccc(Br)n1)C(=O)NC(c1ccccc1)c1ccccc1`, for which the 50% inhibitory concentration (IC50) with U-266 amounted to 5800 nM; in experiment [1], 5000 nM; in experiment [2], 6200 nM.

As to `C[C@H](NC(=O)/C(C#N)=C/c1cccc(Br)n1)c1cc(C(F)(F)F)cc(C(F)(F)F)c1`, the figures for the IC50 (in the experiment on U-266; in experiment [1]) were 1500 nM and 1300 nM, respectively.

`N#C/C(=C\c1cccc(Br)n1)C(=O)N[C@@H]1CCCc2ccccc21`: the IC50 with U-266 turned out to be 1900 nM; in experiment [1], 1500 nM.

Turning to `CCC[C@H](NC(=O)/C(C#N)=C/c1cccc(Br)n1)c1ccccc1`, the IC50 in the experiment on U-266 came out at 1300 nM; in experiment [1], 1000 nM; in experiment [2] it was 1500 nM.

In the case of `C[C@H](NC(=O)/C(C#N)=C/c1ccc2c(c1)OCCN2C)c1ccccc1`, the 50% inhibitory concentration (IC50) in experiment [1] was > 10000 nM.

In the case of `C[C@H](NC(=O)/C(C#N)=C/c1cccc(Br)n1)c1ccc(Cl)cc1`, the IC50 with U-266 turned out to be 2000 nM; in experiment [1], 1600 nM; in experiment [2], 2300 nM.

On to `N#C/C(=C\c1cccc(Br)n1)C(=O)N[C@@H]1CCc2ccccc21`, for which the results for the IC50 (in the experiment on U-266; in experiment [1]) were 2500 nM and 2000 nM, respectively.

As for `CC[C@H](NC(=O)/C(C#N)=C/c1cccc(Br)n1)c1ccccc1`, the values for the IC50 (in the experiment with U-266; in experiment [1]; in experiment [2]) were 1400 nM, 1100 nM and 1700 nM, respectively.

Regarding `CCC[C@H](NC(=O)/C(C#N)=C/c1ccc(O)cc1)c1ccccc1`, the IC50 in experiment [1] was > 10000 nM.

Turning to `C[C@H](NC(=O)/C(C#N)=C/c1cccc(Br)n1)c1ccc(N)cc1`, the IC50 in experiment [1] is > 10000 nM.

As to `N#C/C(=C\c1cccc(Br)n1)C(=O)N[C@@H](CO)c1ccccc1`, the half-maximal inhibitory concentration (IC50) amounted to 3500 nM with U-266, 2800 nM in experiment [1] and 3900 nM in experiment [2].

As to `CCC[C@H](NC(=O)/C(C#N)=C/c1ccc([N+](=O)[O-])cc1[N+](=O)[O-])c1ccccc1`, the IC50 in experiment [1] was > 10000 nM.

`COc1ccc([C@H](C)NC(=O)/C(C#N)=C/c2cccc(Br)n2)cc1`: the IC50 in the experiment on U-266 was 1400 nM; in experiment [1] it was 1200 nM; in experiment [2], 1800 nM.

On to `N#C/C(=C\c1ccc([N+](=O)[O-])cc1)C(=O)NCc1ccccc1`, for which the values for the IC50 (in the experiment with U-266; in experiment [1]; in experiment [2]) were 9000 nM, 7500 nM and 12000 nM, respectively.

In the case of `Cc1ccc(CNC(=O)/C(C#N)=C/c2ccc(-c3cccc([N+](=O)[O-])c3)o2)o1`, the IC50 in experiment [1] is > 10000 nM.

On to `N#C/C(=C\c1cccc(Br)n1)C(=O)NCc1cccc(N)c1`, for which, in experiment [1], the IC50 is > 10000 nM.

As for `N#C/C(=C\c1ccc(Cl)c([N+](=O)[O-])c1)C(=O)NC(c1ccccc1)C1CC1` (stereo not given), the IC50 amounted to 2800 nM in the experiment with U-266, 2500 nM in experiment [1] and 2900 nM in experiment [2].

In the case of `N#C/C(=C\c1cccc(Br)n1)C(=O)N[C@H](c1ccccc1)C(F)(F)F`, the IC50 in the experiment with U-266 came to 11100 nM; in experiment [1], 9600 nM.

On to `C[C@H](NC(=O)/C(C#N)=C/c1cccc(Br)n1)c1ccccc1` [WP 1066], for which the IC50 in experiment [3] stood at 3700 nM; in experiment [4], 5600 nM; with U-266 it was 1500 nM; in experiment [1], 1200 nM; in experiment [2] it was 1800 nM. Further, the “Ratio IC50” value amounted to 18 with U-87 MG and 8 with U373 MG.

Turning to `CCC[C@H](NC(=O)/C(C#N)=C/c1ccc([N+](=O)[O-])cc1)c1ccccc1`, the values for the IC50 (in the experiment on U-266; in experiment [1]) were 3600 nM and 2940 nM, respectively.

For the compound `CCC[C@H](NC(=O)/C(C#N)=C/c1ccccc1)c1ccccc1`, the IC50 with U-266 worked out at 7200 nM; in experiment [1], 6250 nM.

Consider `C[C@H](NC(=O)/C(C#N)=C/c1cccc(Br)n1)c1ccc(F)cc1`, for which the values for the IC50 (with U-266; in experiment [1]) were 1400 nM and 1200 nM, respectively.

Consider `CCC(NC(=O)/C(C#N)=C/c1ccc(-c2cccc([N+](=O)[O-])c2)o1)c1ccccc1` (stereo not given), for which, in experiment [1], the IC50 was > 10000 nM.

Consider `CCC[C@H](NC(=O)/C(C#N)=C/c1ccc(Cl)c([N+](=O)[O-])c1)c1ccccc1`, for which the IC50 was 1800 nM in the experiment with U-266, 1580 nM in experiment [1] and 1900 nM in experiment [2].

With `COC(=O)C[C@H](NC(=O)/C(C#N)=C/c1cccc(Br)n1)c1ccccc1`, the 50% inhibitory concentration (IC50) in the experiment on U-266 amounted to 3300 nM; in experiment [1], 3100 nM.

Turning to `CCC[C@H](NC(=O)/C(C#N)=C/c1ccc(O)c([N+](=O)[O-])c1)c1ccccc1`, the IC50 in the experiment with U-266 is 9300 nM; in experiment [1], 8200 nM; in experiment [2], 9700 nM.

For `N#C/C(=C\c1ccc(O)c(O)c1)C(=O)NCc1ccccc1`, the values for the half-inhibitory concentration (IC50) (in the experiment with U-266; in experiment [1]; in experiment [2]) were > 12500 nM, > 10000 nM and > 12500 nM, respectively.

With `CCC[C@H](NC(=O)/C(C#N)=C/c1ccc(O)c(Br)c1)c1ccccc1`, the IC50 in experiment [1] was > 10000 nM.

`N#C/C(=C\c1cccc(Br)n1)C(=O)N[C@H](c1ccccc1)C1CC1` came in with an IC50 in experiment [1] of 1400 nM. That is a single-digit micromolar value.

On to `N#C/C(=C\c1ccc(-c2cccc([N+](=O)[O-])c2)o1)C(=O)NCc1ccccc1Cl`, for which, in experiment [1], the IC50 is > 10000 nM.

As to `Cc1ccc(CNC(=O)/C(C#N)=C/c2ccc(-c3cccc([N+](=O)[O-])c3)o2)cc1`, the IC50 in experiment [1] is > 10000 nM.

In the case of `C[C@H](NC(=O)/C(C#N)=C/c1cccc(Br)n1)c1ccc(Br)cc1`, the IC50 with U-266 was 1800 nM; in experiment [1] it was 1500 nM; in experiment [2], 2000 nM.

For `CCC[C@H](NC(=O)/C(C#N)=C/c1cccc([N+](=O)[O-])c1)c1ccccc1`, the IC50 with U-266 was 2100 nM; in experiment [1] it was 1730 nM; in experiment [2] it was 2200 nM.

Regarding `CCCCCCc1ccc(/C=C(\C#N)C(=O)NC(c2ccccc2)C2CC2)cc1` (stereo not given), the IC50 in experiment [1] is > 10000 nM.

As to `N#C/C(=C\c1ccc(N2CCCCC2)cc1)C(=O)NC(c1ccccc1)C1CC1` (stereo not given), the IC50 (with U-266; in experiment [1]) was > 10000 nM each time.

In general, IC50 refers to the concentration that inhibits the measured activity by half. The low end stands for greater potency in that assay, the high end for weaker potency in that assay.
